Among the data in ChEMBL document CHEMBL2375324 (Bioorg Med Chem, 2013) are IC50 values, retold here.

In one assay the target is Bcr/Abl fusion protein (Homo sapiens, UniProt P00519). The assay is described as follows: Inhibition of Bcr-Abl kinase (unknown origin) after 30 mins by HTRF assay. Format: protein assay. (In general: TR-FRET usually uses a lanthanide donor and a delayed reading to cut background.)
The next assay concerns K562. In words: Antiproliferative activity against human K562 cells after 48 hrs by MTT assay. Format: functional, cell-based. The following applies: K562, 48 h. The essentials:
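Exponentially growing K562 cells were seeded at 1 × 10⁴ cells/well and preincubated 24 h at 37 °C. They were then exposed to the compounds at various concentrations for 48 h. MTT (5 mg/mL solution) was added for 4 h at 37 °C, the supernatant was removed, and formazan was dissolved in DMSO. Absorbance was read at 490 nm, and IC₅₀ is reported in µM.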

Bcr/Abl fusion protein, sequence (P00519 whole entry, the tested form may be a part): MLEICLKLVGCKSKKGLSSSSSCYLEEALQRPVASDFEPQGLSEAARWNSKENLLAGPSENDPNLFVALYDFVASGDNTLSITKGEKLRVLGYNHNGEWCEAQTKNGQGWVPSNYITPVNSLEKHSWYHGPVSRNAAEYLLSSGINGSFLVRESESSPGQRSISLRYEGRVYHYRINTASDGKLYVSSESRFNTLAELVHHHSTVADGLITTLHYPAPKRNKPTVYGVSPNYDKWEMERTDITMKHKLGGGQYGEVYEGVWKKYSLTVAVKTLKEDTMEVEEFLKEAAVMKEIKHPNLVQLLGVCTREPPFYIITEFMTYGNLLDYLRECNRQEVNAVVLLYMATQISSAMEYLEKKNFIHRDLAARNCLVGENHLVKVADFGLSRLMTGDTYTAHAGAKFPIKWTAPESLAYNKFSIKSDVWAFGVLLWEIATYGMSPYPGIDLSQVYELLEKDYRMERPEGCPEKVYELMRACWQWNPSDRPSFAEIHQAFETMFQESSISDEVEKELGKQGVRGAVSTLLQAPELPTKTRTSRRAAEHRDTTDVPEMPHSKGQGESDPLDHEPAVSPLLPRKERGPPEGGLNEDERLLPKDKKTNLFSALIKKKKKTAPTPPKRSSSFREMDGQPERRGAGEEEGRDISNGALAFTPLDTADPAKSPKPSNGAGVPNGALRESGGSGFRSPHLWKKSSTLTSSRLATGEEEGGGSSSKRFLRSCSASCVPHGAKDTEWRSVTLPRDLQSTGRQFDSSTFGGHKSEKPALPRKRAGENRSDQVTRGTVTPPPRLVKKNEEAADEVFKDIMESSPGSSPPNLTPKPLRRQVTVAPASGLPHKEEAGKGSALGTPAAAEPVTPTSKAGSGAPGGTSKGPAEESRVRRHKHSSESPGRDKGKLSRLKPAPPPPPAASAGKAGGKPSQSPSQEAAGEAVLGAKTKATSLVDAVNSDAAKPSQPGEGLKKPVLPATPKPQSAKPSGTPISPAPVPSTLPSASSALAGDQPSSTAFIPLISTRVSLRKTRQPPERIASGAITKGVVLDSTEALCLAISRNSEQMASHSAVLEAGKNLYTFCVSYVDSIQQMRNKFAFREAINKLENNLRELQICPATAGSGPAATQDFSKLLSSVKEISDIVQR
Bcr/Abl fusion protein, sequence (P11274 whole entry, further chain, the tested form may be a part): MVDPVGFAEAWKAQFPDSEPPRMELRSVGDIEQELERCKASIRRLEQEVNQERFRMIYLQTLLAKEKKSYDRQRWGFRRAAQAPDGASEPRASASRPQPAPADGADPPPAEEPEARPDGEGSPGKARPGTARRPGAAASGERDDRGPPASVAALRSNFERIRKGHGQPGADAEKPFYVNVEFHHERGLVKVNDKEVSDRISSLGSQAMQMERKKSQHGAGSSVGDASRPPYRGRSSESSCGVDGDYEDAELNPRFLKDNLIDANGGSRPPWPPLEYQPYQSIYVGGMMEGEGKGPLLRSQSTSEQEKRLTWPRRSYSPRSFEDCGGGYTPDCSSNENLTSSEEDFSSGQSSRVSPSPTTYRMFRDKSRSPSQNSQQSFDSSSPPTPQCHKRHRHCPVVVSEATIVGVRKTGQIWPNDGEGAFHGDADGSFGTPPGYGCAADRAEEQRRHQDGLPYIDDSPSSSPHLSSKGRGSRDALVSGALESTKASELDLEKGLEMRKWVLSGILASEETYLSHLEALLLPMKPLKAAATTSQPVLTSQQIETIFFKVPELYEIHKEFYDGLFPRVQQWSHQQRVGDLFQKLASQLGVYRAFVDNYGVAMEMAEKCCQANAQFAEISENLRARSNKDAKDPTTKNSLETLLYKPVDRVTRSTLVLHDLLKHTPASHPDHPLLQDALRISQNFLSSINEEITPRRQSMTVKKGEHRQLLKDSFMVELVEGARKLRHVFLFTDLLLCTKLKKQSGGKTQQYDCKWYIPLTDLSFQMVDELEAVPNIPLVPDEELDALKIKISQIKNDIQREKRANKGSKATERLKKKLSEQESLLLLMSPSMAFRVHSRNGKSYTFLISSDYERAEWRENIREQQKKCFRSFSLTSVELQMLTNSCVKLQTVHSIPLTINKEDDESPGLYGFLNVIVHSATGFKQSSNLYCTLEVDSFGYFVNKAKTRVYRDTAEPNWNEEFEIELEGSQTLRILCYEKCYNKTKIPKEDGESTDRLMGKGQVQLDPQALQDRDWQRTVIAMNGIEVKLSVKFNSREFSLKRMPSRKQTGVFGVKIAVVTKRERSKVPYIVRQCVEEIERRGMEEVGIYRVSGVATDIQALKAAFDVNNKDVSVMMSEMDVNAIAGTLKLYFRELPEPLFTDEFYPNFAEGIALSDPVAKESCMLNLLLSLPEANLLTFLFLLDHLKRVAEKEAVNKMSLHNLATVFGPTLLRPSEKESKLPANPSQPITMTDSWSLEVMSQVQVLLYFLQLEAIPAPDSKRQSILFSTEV

At Bcr/Abl fusion protein, `COc1ccc(C(=O)Nc2ccc(F)c(Cl)c2)cc1Nc1nccc(-c2cccnc2)n1` displayed an IC50 of 0.00473 µM. The same measure, in the same setting: under `COc1ccc(C(=O)Nc2cccc(C(F)(F)F)c2)cc1Nc1nccc(-c2cccnc2)n1` stands 4.13 µM; under `COc1ccc(C(=O)Nc2ccc(Br)cc2)cc1Nc1nccc(-c2cccnc2)n1`, 0.00479 µM; under `COc1ccc(C(=O)Nc2cccc(F)c2)cc1Nc1nccc(-c2cccnc2)n1`, 0.00321 µM.

For `COc1ccc(C(=O)Nc2cc(C(F)(F)F)cc(C(F)(F)F)c2)cc1Nc1nccc(-c2cccnc2)n1`, in the assay on K562, the IC50 stood at 4.84 µM. On the same count and under the same terms, the result for `COc1ccc(C(=O)Nc2cc(Br)cc(C(F)(F)F)c2)cc1Nc1nccc(-c2cccnc2)n1` reads 215 µM. As to `COc1ccc(C(=O)Nc2cccc(Cl)c2)cc1Nc1nccc(-c2cccnc2)n1`, the values for the IC50 against Bcr/Abl fusion protein and with K562 were 0.0348 µM and 237 µM, respectively.

In the case of `COc1ccc(C(=O)Nc2cccc(C(C)=O)c2)cc1Nc1nccc(-c2cccnc2)n1`, in the assay on K562, the midpoint of inhibition, the IC50, lay at 237 µM.

In the assay on K562, `COc1cccc(NC(=O)c2ccc(OC)c(Nc3nccc(-c4cccnc4)n3)c2)c1` registered an IC50 of 93.1 µM. For `COc1ccc(C(=O)Nc2ccncc2)cc1Nc1nccc(-c2cccnc2)n1`, the IC50 came out at 2.75 µM at Bcr/Abl fusion protein and 94.5 µM with K562. The molecule `COc1ccc(C(=O)Nc2ncccn2)cc1Nc1nccc(-c2cccnc2)n1` registered an IC50 against Bcr/Abl fusion protein of 0.00378 µM.

With `COc1ccc(C(=O)Nc2nccs2)cc1Nc1nccc(-c2cccnc2)n1`, the IC50 against Bcr/Abl fusion protein was determined as 0.294 µM. Take `COc1ccc(C(=O)Nc2ccc(OCCCN(C)C)cc2)cc1Nc1nccc(-c2cccnc2)n1`: the IC50 at Bcr/Abl fusion protein is 0.00052 µM; in the assay on K562, 38.5 µM. In the case of `COc1ccc(C(=O)Nc2ccc(OCCN(C)C)cc2)cc1Nc1nccc(-c2cccnc2)n1`, the concentration for half-maximal inhibition (IC50) against Bcr/Abl fusion protein was 0.00234 µM. On the same count and under the same terms, under `CCN(CC)CCOc1ccc(NC(=O)c2ccc(OC)c(Nc3nccc(-c4cccnc4)n3)c2)cc1` stands 0.00148 µM. As to `COc1ccc(C(=O)Nc2ccc(OCCN3CCCC3)cc2)cc1Nc1nccc(-c2cccnc2)n1`, the figures for the IC50 on Bcr/Abl fusion protein and in the assay on K562 were 0.35 µM and 38.6 µM, respectively. The corresponding values for `COc1ccc(C(=O)Nc2ccc(OCCN3CCCCC3)cc2)cc1Nc1nccc(-c2cccnc2)n1` are 1.11 µM and 5.15 µM. In the case of `COc1ccc(C(=O)Nc2ccc(OCCN3CCOCC3)cc2)cc1Nc1nccc(-c2cccnc2)n1`, the IC50 at Bcr/Abl fusion protein stood at 0.0633 µM. In other words, the double-digit nanomolar range. The same measure, in the same setting: under `COc1ccc(C(=O)Nc2ccc(OCCCN3CCOCC3)cc2)cc1Nc1nccc(-c2cccnc2)n1` stands 0.00634 µM. Molecule `Cc1cn(-c2cc(NC(=O)c3ccc(C)c(Nc4nccc(-c5cccnc5)n4)c3)cc(C(F)(F)F)c2)cn1` [NILOTINIB] gave an IC50 with K562 of 89.1 µM.

The IC50 is the concentration that gives 50% inhibition. Low readings indicate greater potency in that assay, high ones weaker potency in that assay.
